# Results as given in ChEMBL document CHEMBL3112548, “Synthesis and biological evaluation of novel tetrahydro-β-carboline derivatives as antitumor growth and metastasis agents through inhibiting the transforming growth factor-β signaling pathway” (J Med Chem, 2014).
# Activity calls are given as the source filed them. The calls are words filed in the database; no cut-off is given here.
# System: not listed separately
# Experiment: Antimigratory activity against human H1299 cells assessed as inhibition of cell migration after 12 to 24 hrs by transwell migration assay
# Assay type: functional, cell-based
# Conditions: NCI-H1299
# Outline: (§1)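 Transwell chambers, 8 μm pore filters; 5 × 10^5 cells in DMEM in top chamber with compound, 10% FBS medium below, 37 °C, 5% CO2; after 12−24 h non-migrated cells swabbed off, migrated cells fixed, stained with 0.2% crystal violet in PBS and counted in five random 10× fields per membrane. Means ± SD.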
row,IC50,Structure (SMILES)
1,0.5 µM,NC(=O)c1ccc(-c2nc(-c3ccccn3)c(-c3ccc4c(c3)OCO4)[nH]2)cc1 [SB-431542]
2,< 0.5 µM,O=C(Cc1ccccc1)N1CCc2c([nH]c3ccccc23)C1

# System: A549
# Experiment: Antitumor activity against human A549 cells xenografted in nude mouse assessed as suppression of tumor volume at 5 mg/kg, ip qd for 60 days measured up to 60 days
# Assay type: functional, organism-based
# Design: dose 5 mg/kg
# Conditions: not given
# Outline: (§2)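 Nude mice (5 weeks old, acclimated 1 week) given 5 × 10^5 A549 cells in PBS subcutaneously; at ~10 mm tumor diameter, 15 mice size-matched into three groups (n = 5): DMSO vehicle, 5.0 mg/kg or 20 mg/kg ip in 50 μL DMSO daily for 60 days. Body weight and tumor dimensions measured daily; volume = 0.52 × AB².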
row,Structure (SMILES),Activity
1,O=C(Cc1ccccc1)N1CCc2c([nH]c3ccccc23)C1,Active

# System: A549
# Experiment: Antiproliferative activity against human A549 cells after 48 hrs by SRB assay
# Assay type: functional, cell-based
# Conditions: A549, 48 h
# Outline: (§3)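 SRB assay: 1 × 10^4 cells per well in 96-well plates exposed to compound 48 h; fixed with 10% TCA, stained 30 min at room temperature, washed with 1% acetic acid, dye dissolved in 10 mM Tris base, OD 510 nm. Percent inhibition = decrease in absorbance relative to DMSO control wells.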
row,IC50,Structure (SMILES)
1,4.85 µM,O=C(Cc1ccccc1)N1CCc2c([nH]c3ccc(F)cc23)C1
2,7.9 µM,O=C(Cc1ccccc1)N1CCc2c([nH]c3ccccc23)C1

# System: A549
# Experiment: Antiproliferative activity against human A549 cells assessed as cell viability at 1 uM after 12 hrs by SRB assay
# Assay type: functional, cell-based
# Conditions: not given
row,Structure (SMILES),Activity
1,O=C(Cc1ccccc1)N1CCc2c([nH]c3ccccc23)C1,Active

# Biological target: TGF-beta receptor type-1 (Homo sapiens) (UniProt P36897)
# Sequence (P36897 whole entry, looked up): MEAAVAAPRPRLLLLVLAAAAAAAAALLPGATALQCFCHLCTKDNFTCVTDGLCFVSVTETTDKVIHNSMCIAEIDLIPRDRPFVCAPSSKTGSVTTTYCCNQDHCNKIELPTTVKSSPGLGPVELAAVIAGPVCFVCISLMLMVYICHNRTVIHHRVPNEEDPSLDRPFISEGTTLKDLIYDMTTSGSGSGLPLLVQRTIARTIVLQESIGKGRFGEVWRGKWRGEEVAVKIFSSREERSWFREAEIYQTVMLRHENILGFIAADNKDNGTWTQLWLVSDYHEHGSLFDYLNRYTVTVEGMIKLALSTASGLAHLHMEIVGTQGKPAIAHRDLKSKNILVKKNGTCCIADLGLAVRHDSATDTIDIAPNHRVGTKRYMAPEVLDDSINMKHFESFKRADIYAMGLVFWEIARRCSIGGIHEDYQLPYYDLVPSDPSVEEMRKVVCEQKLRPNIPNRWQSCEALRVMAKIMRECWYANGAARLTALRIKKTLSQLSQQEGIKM
# Experiment: Inhibition of TGFbetaR1-mediated smad phosphorylation in human HaCaT cells at 1 uM measured within 24 hrs by dual-luciferase reporter gene assay
# Conditions: not given
row,Structure (SMILES),inhibition
1,O=C(c1ccccn1)N1CCc2c([nH]c3ccccc23)C1,1.1%
2,O=C(Cc1ccc(CBr)cc1)N1CCc2c([nH]c3ccccc23)C1,50.1%
3,Nc1ccc(CC(=O)N2CCc3c([nH]c4ccccc34)C2)cc1,18.1%
4,O=C(Cc1ccccc1O)N1CCc2c([nH]c3ccccc23)C1,19.7%
5,O=C(c1ccccc1)N1CCc2c([nH]c3ccccc23)C1,9.5%
6,O=C(O)CC1c2[nH]c3ccccc3c2CCN1C(=O)Cc1ccccc1 (stereo unspecified),4.1%
7,O=C(Cc1ccc(F)cc1)N1CCc2c([nH]c3ccccc23)C1,11.8%
8,O=C(C(O)c1ccccc1)N1CCc2c([nH]c3ccccc23)C1 (stereo unspecified),12.9%
9,O=C(CCc1ccccc1)N1CCc2c([nH]c3ccccc23)C1,31.1%
10,O=C(Cc1ccccc1)N1CCc2c([nH]c3ccccc23)C1c1ccccc1 (stereo unspecified),10.3%
11,O=C(N1CCc2c([nH]c3ccccc23)C1)C(O)(c1ccccc1)c1ccccc1,12.3%
12,O=C(Cc1ccccc1)N1CCc2c([nH]c3ccccc23)C1,72.4%
13,COC(=O)CC1c2[nH]c3ccccc3c2CCN1C(=O)Cc1ccccc1 (stereo unspecified),18.2%
14,O=C(Cc1ccc(Cl)cc1)N1CCc2c([nH]c3ccccc23)C1,7.9%
15,O=C(Cc1ccc(O)cc1)N1CCc2c([nH]c3ccccc23)C1,64.2%
16,O=Cc1ccc(CC(=O)N2CCc3c([nH]c4ccccc34)C2)cc1,11.8%
17,O=C(Cc1ccc(O)c(O)c1)N1CCc2c([nH]c3ccccc23)C1,21%

# Continued, values first:
row,inhibition,Structure (SMILES)
1,58.8%,CC(C)(C)OC(=O)NC(C(=O)N1CCc2c([nH]c3ccccc23)C1)c1ccccc1 (stereo unspecified)
2,52.1%,CCC1c2[nH]c3ccccc3c2CCN1C(=O)Cc1ccccc1 (stereo unspecified)
3,29.1%,O=C(Cc1cccc(O)c1)N1CCc2c([nH]c3ccccc23)C1
4,44.3%,CC(C)(C)OC(=O)NC(Cc1ccccc1)C(=O)N1CCc2c([nH]c3ccccc23)C1 (stereo unspecified)
5,10.9%,NC(C(=O)N1CCc2c([nH]c3ccccc23)C1)c1ccccc1 (stereo unspecified)
6,11.2%,CC1c2[nH]c3ccc(O)cc3c2CCN1C(=O)Cc1ccccc1 (stereo unspecified)
7,2.2%,O=C(c1cccs1)N1CCc2c([nH]c3ccccc23)C1
8,49%,CCN(CC)c1ccc(CC(=O)N2CCc3c([nH]c4ccccc34)C2)cc1

# System: NCI-H1299
# Experiment: Antiproliferative activity against human H1299 cells assessed as cell viability at 1 uM after 12 hrs by SRB assay
# Assay type: functional, cell-based
# Conditions: not given
row,Structure (SMILES),Activity
1,O=C(Cc1ccccc1)N1CCc2c([nH]c3ccccc23)C1,Active

# System: NCI-H1299
# Experiment: Antimigratory activity against human H1299 cells assessed as reduction of cell velocity at 1 uM after 24 hrs by time-lapse video microscopy
# Assay type: functional, cell-based
# Conditions: not given
# Outline: (§4)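 H1299 cells (5 × 10^4) in 30 mm dishes pretreated with or without compound for 24 h, then tracked by time-lapse microscopy, one frame per 10 min over 10 h; eight random cells per condition; migration distance and speed taken from track plots. Means ± SD, Student's t test.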
row,Structure (SMILES),Activity
1,O=C(Cc1ccccc1)N1CCc2c([nH]c3ccccc23)C1,Active

# System: not listed separately
# Experiment: Antimigratory activity against human H1299 cells assessed as decrease in cell migration after 12 hrs by wound healing assay
# Conditions: NCI-H1299, 12 h
row,IC50,Structure (SMILES)
1,0.1 µM,O=C(Cc1ccccc1)N1CCc2c([nH]c3ccccc23)C1

# System: 4T1
# Experiment: Antitumor activity against mouse 4T1 cells expressing luciferase allograted in ip dosed Balb/c mouse assessed as suppression of tumor volume compound administered for 20 days measured after 20 days
# Assay type: functional, organism-based
# Conditions: not given
# Outline: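 Female Balb/c mice (6 weeks old) given 5 × 10^4 4T1-luciferase cells into mammary fat pad; after 7 days (~5 mm tumors) 24 mice randomized into DMSO vehicle, 1.0 or 5.0 mg/kg/day ip groups; after 20 days tumor burden quantified as bioluminescence by in vivo imaging. Body weight measured daily. Mean ± SD.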
row,Structure (SMILES),Activity
1,O=C(Cc1ccccc1)N1CCc2c([nH]c3ccccc23)C1,Dose-dependent effect

# System: not listed separately
# Experiment: Antiproliferative activity against human H1299 cells after 48 hrs by SRB assay
# Assay type: functional, cell-based
# Conditions: NCI-H1299, 48 h
# Outline: as §3
row,Structure (SMILES),IC50
1,O=C(Cc1ccccc1)N1CCc2c([nH]c3ccc(F)cc23)C1,6.19 µM
2,O=C(Cc1ccccc1)N1CCc2c([nH]c3ccccc23)C1,8.07 µM

# System: not listed separately
# Experiment: Antiproliferative activity against human PC9 cells after 48 hrs by SRB assay
# Assay type: functional, cell-based
# Conditions: PC-9, 48 h
# Outline: as §3
row,Structure (SMILES),IC50
1,O=C(Cc1ccccc1)N1CCc2c([nH]c3ccc(F)cc23)C1,7.09 µM
2,O=C(Cc1ccccc1)N1CCc2c([nH]c3ccccc23)C1,5.87 µM

# System: Mus musculus
# Experiment: Toxicity in nude mouse xenografted with human A549 cells assessed as body weight change at 20 mg/kg, ip qd for 60 days measured up to 60 days
# Assay type: organism-based
# Design: dose 20 mg/kg, route intraperitoneal
# Conditions: in vivo, 1440 h
# Outline: as §2
row,Structure (SMILES),Activity
1,COc1cc2ncnc(Nc3ccc(F)c(Cl)c3)c2cc1OCCCN1CCOCC1 [GEFITINIB],Toxic

# System: A549
# Experiment: Antimigratory activity against human A549 cells assessed as inhibition of cell migration after 12 to 24 hrs by transwell migration assay
# Assay type: functional, cell-based
# Conditions: not given
# Outline: as §1
row,IC50,Structure (SMILES)
1,< 0.5 µM,O=C(Cc1ccccc1)N1CCc2c([nH]c3ccccc23)C1

# System: not listed separately
# Experiment: Antiproliferative activity against human PC9 cells at 10 uM after 48 hrs by SRB assay
# Assay type: functional
# Conditions: PC-9, 48 h
# Outline: as §3
row,Structure (SMILES),inhibition at 10 µM
1,CC(C)(C)OC(=O)NC(C(=O)N1CCc2c([nH]c3ccccc23)C1)c1ccccc1 (stereo unspecified),31%
2,O=C(c1ccccn1)N1CCc2c([nH]c3ccccc23)C1,4%
3,CCC1c2[nH]c3ccccc3c2CCN1C(=O)Cc1ccccc1 (stereo unspecified),24%
4,O=C(Cc1ccc(CBr)cc1)N1CCc2c([nH]c3ccccc23)C1,26%
5,Nc1ccc(CC(=O)N2CCc3c([nH]c4ccccc34)C2)cc1,8%
6,O=C(Cc1ccccc1O)N1CCc2c([nH]c3ccccc23)C1,33%
7,O=C(Cc1ccccc1)N1CCc2c([nH]c3ccc(F)cc23)C1,78%
8,O=C(c1ccccc1)N1CCc2c([nH]c3ccccc23)C1,7%
9,O=C(Cc1cccc(O)c1)N1CCc2c([nH]c3ccccc23)C1,11%
10,O=C(O)CC1c2[nH]c3ccccc3c2CCN1C(=O)Cc1ccccc1 (stereo unspecified),9%
11,O=C(Cc1ccc(F)cc1)N1CCc2c([nH]c3ccccc23)C1,21%
12,O=C(C(O)c1ccccc1)N1CCc2c([nH]c3ccccc23)C1 (stereo unspecified),28%
13,O=C(CCc1ccccc1)N1CCc2c([nH]c3ccccc23)C1,48%
14,O=C(Cc1ccccc1)N1CCc2c([nH]c3ccccc23)C1c1ccccc1 (stereo unspecified),10%
15,O=C(Cc1ccccc1)N1CCc2c([nH]c3ccc(Br)cc23)C1,47%
16,CC(C)(C)OC(=O)NC(Cc1ccccc1)C(=O)N1CCc2c([nH]c3ccccc23)C1 (stereo unspecified),0%
17,O=C(N1CCc2c([nH]c3ccccc23)C1)C(O)(c1ccccc1)c1ccccc1,0%
18,O=C(Cc1ccccc1)N1CCc2c([nH]c3ccccc23)C1,59%
19,NC(C(=O)N1CCc2c([nH]c3ccccc23)C1)c1ccccc1 (stereo unspecified),11%
20,O=C(Cc1ccc(Cl)cc1)N1CCc2c([nH]c3ccccc23)C1,33%
21,O=C(Cc1ccc(O)cc1)N1CCc2c([nH]c3ccccc23)C1,39%
22,CC1c2[nH]c3ccc(O)cc3c2CCN1C(=O)Cc1ccccc1 (stereo unspecified),8%
23,O=C(c1cccs1)N1CCc2c([nH]c3ccccc23)C1,9%
24,O=Cc1ccc(CC(=O)N2CCc3c([nH]c4ccccc34)C2)cc1,21%
25,O=C(Cc1ccc(O)c(O)c1)N1CCc2c([nH]c3ccccc23)C1,26%
26,CCN(CC)c1ccc(CC(=O)N2CCc3c([nH]c4ccccc34)C2)cc1,18%

# System: NCI-H1299
# Experiment: Antimigratory activity against human H1299 cells assessed as reduction in distance at 1 uM after 24 hrs by time-lapse video microscopy
# Assay type: functional, cell-based
# Conditions: not given
# Outline: as §4
row,Structure (SMILES),Activity
1,O=C(Cc1ccccc1)N1CCc2c([nH]c3ccccc23)C1,Active

# System: A549
# Experiment: Antitumor activity against human A549 cells xenografted in nude mouse assessed as suppression of tumor volume at 20 mg/kg, ip qd for 60 days measured up to 60 days
# Assay type: functional, organism-based
# Design: dose 20 mg/kg
# Conditions: not given
# Outline: as §2
row,Structure (SMILES),Activity
1,COc1cc2ncnc(Nc3ccc(F)c(Cl)c3)c2cc1OCCCN1CCOCC1 [GEFITINIB],Active

# System: Mus musculus
# Experiment: Toxicity in nude mouse xenografted with human A549 cells assessed as body weight change at 5 mg/kg, ip qd for 60 days measured up to 60 days
# Assay type: organism-based
# Design: dose 5 mg/kg, route intraperitoneal
# Conditions: in vivo, 1440 h
# Outline: as §2
row,Structure (SMILES),Activity
1,O=C(Cc1ccccc1)N1CCc2c([nH]c3ccccc23)C1,Toxic

# System: A549
# Experiment: Antimigratory activity against human A549 cells assessed as decrease in cell migration after 12 hrs by wound healing assay
# Conditions: A549, 12 h
row,IC50,Structure (SMILES)
1,0.1 µM,O=C(Cc1ccccc1)N1CCc2c([nH]c3ccccc23)C1
